PvdQ acylase – blocks Pseudomonas aeruginosa PvdQ acylase activity; 340,000 tested, 0.063% active; purified PvdQ acylase, fluorescence plate reader; inhibition, % at 10 µM; in the data active = inhibition above about 30%, passing the limit was not always enough
VIM-2 inhibitor – inhibitors of Pseudomonas aeruginosa VIM-2 metallo-beta-lactamase | purified VIM-2, nitrocefin hydrolysis, epi-absorbance fluorescence | inhibition, % at 5.6 µM | 290,000 tested, 0.89% active;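 active = inhibition above the mean of all tested compounds plus 3 SD, cutoff set per screening run, cut at about 7.5% in these data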;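 note: red hydrolysis product quenches plate fluorescence so inhibitors raise well fluorescence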
PHOSPHO1 inh – inhibitors of human PHOSPHO1 phosphatase; recombinant PHOSPHO1, absorbance phosphatase assay; Q8TCT1; inhibition, % at 13.3 µM; 290,000 tested, 1.1% active; AID 1565; in the data active = inhibition above about 60%
Target sequence (Q8TCT1 whole entry, looked up): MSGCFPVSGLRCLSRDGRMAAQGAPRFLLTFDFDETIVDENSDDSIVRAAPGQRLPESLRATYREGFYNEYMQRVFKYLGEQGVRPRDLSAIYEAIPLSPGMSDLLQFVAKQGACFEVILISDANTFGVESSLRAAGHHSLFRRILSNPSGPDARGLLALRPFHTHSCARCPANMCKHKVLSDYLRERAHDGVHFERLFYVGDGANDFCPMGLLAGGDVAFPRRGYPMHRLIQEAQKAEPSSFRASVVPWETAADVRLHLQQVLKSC
IMP-1 inhibitor – blocks Pseudomonas aeruginosa IMP-1 metallo-beta-lactamase; 290,000 tested, 0.45% active; purified IMP-1, nitrocefin hydrolysis, epi-absorbance fluorescence; inhibition, % at 5.6 µM;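 active = inhibition above the mean plus 3 SD of all compounds in the same screening run, cut at about 4.5% in these data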
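System: Purified recombinant IMP-1 metallo-beta-lactamase enzyme | Measured by: Fluorescence quenching readout, ex 480/em 530 nm | Replication: Singlicate | Incubation: 15 min preincubation plus 25 min reaction at 25 °C | Evaluation: Percent inhibition from optical density relative to buffer-blank wells | Benchmarks: DMSO with and without IMP-1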
CR mimetic SO – caloric restriction mimetics inhibiting age-related superoxide in yeast; S. cerevisiae aged cells, superoxide DHE fluorescence; stronger effect = lower value; superoxide response (% of plate mean), % at 10 µM; 330,000 tested, 0.18% active; AID 2690;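 active = superoxide response under a set limit, about three screen SD below normal, cut at about 65% in these data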;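 note: yeast aged for seven days with compound at 30 °C before DHE staining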
Large screens that a line does not name were inactive. Only some compounds are listed: those with a hit (about 2.2% of all), similar ones and a draw of the others.

CC1CCN(C(=O)CNC(=O)c2ccc(Br)o2)CC1	none (no result: VIM-2 inhibitor, PHOSPHO1 inh, IMP-1 inhibitor)
Cc1ccc([N+](=O)[O-])cc1-c1ccc(/C=N\n2nnnc2N)o1	none
Clc1ccc(-c2nnc(-c3ccco3)o2)cc1	PvdQ acylase 58
CCOc1ccc(-c2nnc(SCC(=O)O)n2Cc2ccccc2)cc1	none
CC(OC(=O)c1cccc(-n2cnnn2)c1)C(=O)Nc1cccc(Cl)c1 (configuration not stated)	none (no result: VIM-2 inhibitor, PHOSPHO1 inh, IMP-1 inhibitor)
Cc1cc(C)n(CCN(C)C(=O)C2CCC(=O)N(CCc3cccc(F)c3)C2)n1 (configuration not stated)	PHOSPHO1 inh 64.0
Sc1oc(-c2ccccc2)cc1C=Nc1ccccc1	PHOSPHO1 inh 91
Oc1cc2ccccc2cc1-c1n[nH]c(=S)o1	PHOSPHO1 inh 96
Cc1[nH]c(=O)[nH]c(=O)c1S(=O)(=O)Nc1cccc([N+](=O)[O-])c1C	none
CCOc1c(Cl)cc(C(=O)Nc2ccccc2-c2ccccc2)cc1Cl	none
COc1ccccc1CNC(=O)COC(=O)c1nccnc1N	none
Cc1cccc(C(=O)NNC(=O)C2CC2)c1	VIM-2 inhibitor 8.7
Cc1ccc(-n2c(C3CC3c3ccc(Cl)cc3)n[nH]c2=S)cc1 (configuration not stated)	PHOSPHO1 inh 97
O=C(c1cc2nc(-c3ccccc3)cc(C(F)(F)F)n2n1)N1CCN2CCCC2C1 (configuration not stated)	VIM-2 inhibitor 9.1
C=CCn1c(C)cc(C(=O)CSc2nnc3c(Cl)cc(Cl)cn23)c1C	PHOSPHO1 inh 62
CCCCCCOc1ccc(N2C(=O)CC(SC(=NCC)NCC)C2=O)cc1 (configuration not stated)	CR mimetic SO 65
CC(c1ccccc1)n1c(-c2ccc(Cl)cc2)n[nH]c1=S (configuration not stated)	none
Cn1ccs/c1=N\C(=O)Nc1cccc(C(F)(F)F)c1	none (no result: PHOSPHO1 inh)
COc1ccccc1OCC(=O)NNC(=S)NC(=O)c1ccco1	PHOSPHO1 inh 95
N#CC1=C2SCN(Cc3ccccc3)CN2C(=O)CC1c1ccc2c(c1)OCO2 (configuration not stated)	PHOSPHO1 inh 63
Nc1c(C(=O)c2ccccc2)sc2nsc(SCCN3CCCC3)c12	VIM-2 inhibitor 8.3
O=C(Cn1ncc2c([nH]c3ccccc32)c1=O)Nc1cccnc1	none
O=C(Nc1nccs1)c1cccc(N2C(=O)c3cccc4c([N+](=O)[O-])ccc(c34)C2=O)c1	PHOSPHO1 inh 78
Cc1ccc(-c2ccccc2[C@@H]2C[C@H]3CN(C)C(=O)[C@]34CCCN24)o1	none
COc1cc(C2c3cc4c(cc3CC3COC(=O)N32)OCO4)cc(OC)c1OC (configuration not stated)	none (no result: VIM-2 inhibitor, PHOSPHO1 inh, IMP-1 inhibitor, CR mimetic SO)
CCC(C)Sc1cc(C)c(C#N)c2nc3ccccc3n12 (configuration not stated)	VIM-2 inhibitor 10
Cn1ncc(Cl)c1C(=O)N1CCN(c2ccccc2)CC1	none
CN1CCN(c2oc(-c3ccccc3)nc2S(=O)(=O)c2ccc(Br)cc2)CC1	PHOSPHO1 inh 61
Cc1cccc(C(=O)NNC(=O)c2cccc(C)c2)c1	none
Cc1nnc(SCC(=O)n2c3c(c4ccccc42)CCCC3)s1	VIM-2 inhibitor 9.8
O=C(Cc1cccc(NC(=O)C2CCCN(C(=O)C3CCC3)C2)c1)Nc1cccc(C(=O)N2CCCC2)c1 (configuration not stated)	none (no result: VIM-2 inhibitor, PHOSPHO1 inh, IMP-1 inhibitor)
CC1=NNC(=O)C1C(c1ccccc1)C1C(=O)NN=C1C (configuration not stated)	none (no result: PvdQ acylase)
COc1ccc(-c2cc(C(=O)OCC(=O)N(C)C)c3ccccc3n2)cc1	IMP-1 inhibitor 4.7
COc1cc(CC(=O)N2CCN(S(=O)(=O)c3ccc(C)cc3)CC2)cc(OC)c1OC	none (no result: VIM-2 inhibitor, PHOSPHO1 inh, IMP-1 inhibitor)
Cc1cc(C)c2c(N)c(C(=O)c3ccc(Cl)cc3)sc2n1	none
Nc1cc(C(=O)OCC(=O)NCCNC(=O)COC(=O)c2ccc(Cl)c(N)c2)ccc1Cl	none
Cc1coc2c(C)c3oc(=O)c(CCC(=O)NCCCN4CCOCC4)c(C)c3cc12	VIM-2 inhibitor 11
CN(C)C(=S)SCC(=O)Nc1cccc(C(F)(F)F)c1	PHOSPHO1 inh 67.3
COc1ccc(OC)c(NC(=O)CSc2ncccn2)c1	PHOSPHO1 inh 76
Cc1ccc(C(=O)OCC(=O)Nc2sc3c(c2C#N)CCCC3)cc1NC(=O)c1ccco1	PHOSPHO1 inh 64
COc1cccc(NC(=O)Cn2c3ccc(F)cc3c3nc4n(c(=O)c32)CCCS4)c1	IMP-1 inhibitor 6.5
COCCn1c(C)cc(C(=O)CSc2nc3ccccc3o2)c1C	PHOSPHO1 inh 98
COC(=O)c1cc(S(=O)(=O)NCc2ccc3c(c2)OCO3)c[nH]1	none
COc1cc(C(=O)NCCOc2ccc(Cl)cc2)ccc1OCc1c(C)noc1C	none (no result: VIM-2 inhibitor, PHOSPHO1 inh, IMP-1 inhibitor)
C=CCOc1ccccc1/C=c1\sc2nc(=O)c(C)nn2c1=O	IMP-1 inhibitor 9.2
CCN(CC)CCNC(=O)c1cc(Br)c(N)cc1OC	none (no result: VIM-2 inhibitor, PHOSPHO1 inh, IMP-1 inhibitor)
COc1cc2c(cc1OC)CN(C(=O)/C=C/c1ccccc1[N+](=O)[O-])CC2	none
O=C(NC(=S)Nc1ccc2c(c1)C(=O)c1ccccc1C2=O)c1ccc(F)cc1	none (no result: PvdQ acylase)
C=CCn1c(-c2cccc(OCC)c2)n[nH]c1=S	none
c1coc(-c2nc(-c3ccco3)c(-c3ccco3)nc2-c2ccco2)c1	PHOSPHO1 inh 68
CCCN(C(=O)COC(=O)c1[nH]c(C)c(C(=O)OC)c1C)c1c(N)n(Cc2ccccc2)c(=O)[nH]c1=O	none (no result: VIM-2 inhibitor, PHOSPHO1 inh, IMP-1 inhibitor)
Cc1nnsc1C(=O)NNc1ccc(C(C)(C)C)cc1	none
Fc1ccc2cnc(CCO[C@H]3CCCCO3)cc2c1	none (no result: VIM-2 inhibitor, PHOSPHO1 inh, IMP-1 inhibitor)
Cc1c2c(n3c(nc4ccccc43)c1C#N)N(CCN(C)C)CC2	VIM-2 inhibitor 11.3
COc1ccc(OC)c(NC(=O)CSc2nnc(Cc3cccn3C)n2CCc2ccccc2)c1	PHOSPHO1 inh 69
Cc1ccc(NC(=S)NNC(=O)c2cccc([N+](=O)[O-])c2)cc1Cl	PHOSPHO1 inh 74
CCc1ccc(CNC(=O)Cc2ccc(NC(=O)C3=C(C)OCCS3)cc2)cc1	PHOSPHO1 inh 64.9
Cc1cc(-c2n[nH]c(=S)o2)c(C)n1-c1ccccc1	PHOSPHO1 inh 101 (no result: PvdQ acylase)
C[C@H](CO)N1C[C@H](C)[C@@H](CN(C)S(=O)(=O)c2ccccc2)Oc2c(NC(=O)Nc3ccc4c(c3)OCO4)cccc2C1=O	none (no result: VIM-2 inhibitor, PHOSPHO1 inh, IMP-1 inhibitor)
O=C(Nc1ccc(Cl)cc1)N1CCN(C(=O)C2CCCO2)CC1 (configuration not stated)	PHOSPHO1 inh 63
CCN(CC)Cc1cc(Nc2c3ccccc3nc3c4ccccc4n(C)c23)cc(CN(CC)CC)c1O	none (no result: VIM-2 inhibitor, PHOSPHO1 inh, IMP-1 inhibitor, CR mimetic SO)
Oc1ccc(/C=N/Nc2nn3cnnc3c3ccccc23)cc1	VIM-2 inhibitor 8.8
CC1(C)CC(=O)C2=C(C1)OC(N)=C(C#N)C2CCc1ccccc1 (configuration not stated)	IMP-1 inhibitor 4.7
CC1(C)Oc2ccc3ccc(=O)oc3c2/C(=C/N)C1=O	PHOSPHO1 inh 73
O=C(COC(=O)CNC(=O)c1cccc([N+](=O)[O-])c1)NCc1ccco1	none
Cc1cc(C)nc(N/N=C/C2=C(O)CC(c3ccccc3)CC2=O)n1 (configuration not stated)	none (no result: PvdQ acylase)
CCOP(=O)(OCC)C(NC(=O)c1cccs1)c1ccccc1 (configuration not stated)	none

Screening results (PubChem)
